Experimental data as given in ChEMBL document CHEMBL1148446, “New analogues of amonafide and elinafide, containing aromatic heterocycles: synthesis, antitumor activity, molecular modeling, and DNA binding properties” (J Med Chem, 2004).

Key:
[1] = test system: HT-29; experiment: In vitro cytotoxicity against human colon carcinoma (HT-29) cell line; assay type: functional, cell-based
Summary of the method: (§1)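 MTT assay on log-phase cells kept at 37 °C, 5% CO2. Seeded at 2.5 × 10³ cells/well; compound added 24 h later as serial PBS dilutions of a 1 × 10⁻⁵ M DMSO stock. Exposure 72 h, then MTT (1 mg/mL in PBS) for 4 h, DMSO solubilization, absorbance at 570 nm. PBS negative control, doxorubicin positive control. At least three experiments; IC50 = concentration reducing growth to 50% of control.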

[2] = test system: HeLa; experiment: In vitro cytotoxicity against human cervical carcinoma (HeLa) cell line; assay type: functional, cell-based; summary of the method: as §1
[3] = test system: PC-3; experiment: In vitro cytotoxicity against human prostate carcinoma (PC-3) cell line; assay type: functional, cell-based; summary of the method: as §1
[4] = test system: Mus musculus; experiment: In vivo antitumor activity in mice infected with HT-29 cells; assay type: functional
Summary of the method: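 HT-29 xenografts: 10⁶ cells/0.1 mL DMEM injected sc into the back of athymic nu/nu mice. At ~0.1 cm³ tumors, randomized to 4 control and 4 treated. Dosing 5 mg/kg ip in sterile 0.9% NaCl, daily for 4 days then 10 days off (14-day cycles), up to 60 days; controls given vehicle. Tumors measured 1–2×/week; V = (Dd²)/2.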

| SMILES | IC50 [1] [µM] | IC50 [2] [µM] | IC50 [3] [µM] | Reduction [4] [%] |
| --- | --- | --- | --- | --- |
| O=C1c2cccc3c2c(cc2occc23)C(=O)N1CCNCCCNCCN1C(=O)c2cccc3c2c(cc2occc23)C1=O | 0.37 | 0.73 | > 100 | – |
| CN(CCCN(C)CCN1C(=O)c2cccc3c2c(cc2sccc23)C1=O)CCN1C(=O)c2cccc3c2c(cc2sccc23)C1=O | 0.27 | 0.21 | 1.42 | – |
| CN(CCCN(C)CCN1C(=O)c2cccc3c2c(cc2ccoc23)C1=O)CCN1C(=O)c2cccc3c2c(cc2ccoc23)C1=O | 0.71 | 2.58 | 12.6 | – |
| O=C1c2cccc3c2c(cc2ccoc23)C(=O)N1CCNCCCNCCN1C(=O)c2cccc3c2c(cc2ccoc23)C1=O | 0.0068 | 0.044 | 0.5 | ~80 |
| CN(C)CCN1C(=O)c2cccc3c2c(cc2ccoc23)C1=O | 2.69 | 4.3 | 5.58 | – |
| O=C1c2cccc3c2c(cc2ccsc23)C(=O)N1CCNCCCNCCN1C(=O)c2cccc3c2c(cc2ccsc23)C1=O | 1.94 | 1.04 | 0.4 | – |
| CN(C)CCN1C(=O)c2cccc3c2c(cc2sccc23)C1=O | 1.15 | 0.8 | 3.5 | – |
| CN(C)CCN1C(=O)c2cccc3c2c(cc2occc23)C1=O | 0.55 | 0.14 | 0.164 | – |
| O=C1c2cccc3c2c(cc2sccc23)C(=O)N1CCNCCCNCCN1C(=O)c2cccc3c2c(cc2sccc23)C1=O | 0.047 | 0.16 | 0.93 | – |
| CN(CCCN(C)CCN1C(=O)c2cccc3c2c(cc2ccsc23)C1=O)CCN1C(=O)c2cccc3c2c(cc2ccsc23)C1=O | 0.39 | 0.57 | 2.5 | – |
| CN(C)CCN1C(=O)c2cccc3c2c(cc2ccsc23)C1=O | 0.75 | 0.86 | 1.19 | – |
